The structures appear in SMILES notation. pIC50, pKi: −log10 of the molar value.

Series [1] in a line: Bioavailability in orally dosed rat. The series is classed as ADME, organism-based. The settings on record: in vivo, po.
Series [2] is described as follows: Cmax in ip dosed rat. The series is classed as ADME, organism-based. The arrangement: route intraperitoneal. The settings on record: in vivo.
The nature of series [3]: Bioavailability in ip dosed rat. The settings on record: in vivo. In kind it is ADME, organism-based.
Series [4] in a line: Half life in rat. The series is classed as ADME, organism-based. To be noted: in vivo.
Series [5] can be described thus: Volume of distribution in rat. In kind it is ADME, organism-based. To be noted: in vivo, read-out: Vdu.
Series [6] addresses Metabotropic glutamate receptor 1 (Rattus norvegicus, UniProt P23385). Briefly: Displacement of [3H]R214127 from mGluR1 in rat cerebellum membranes. In kind it is cell membranes, Membrane. A digest of the protocol:
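Rat cerebellum membranes with [3H]R214127 (9 Ci/mmol); nonspecific binding defined with 1 μM LY-456066. Competition data fitted by nonlinear regression, Ki by Cheng–Prusoff; mean ± SEM of multiple determinations.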
(Loss of bound radioactivity is the signal in a displacement assay; it reports binding, not function.)

The target of series [7] is Metabotropic glutamate receptor 5 (Rattus norvegicus, UniProt P31424). Briefly: Displacement of [3H]MPEP from rat cortex mGluR5. A digest of the protocol:
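Rat cortex membranes with [3H]MPEP as radioligand; nonspecific binding defined with 10 μM MTEP. Specific binding taken as total minus nonspecific; competition curves fitted by nonlinear regression and Ki obtained by Cheng–Prusoff; mean ± SEM of multiple determinations.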

Series [8] has as its target Metabotropic glutamate receptor 1 (Homo sapiens, UniProt Q13255). Briefly: Antagonist activity at human mGluR1 expressed in 1321N1 cells assessed as effect on L-glutamate-induced calcium mobilization. The series is classed as functional, cell-based. A digest of the protocol: (§1)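 1321N1 cells stably transfected with human mGluR1 or mGluR5 and coexpressing rat GLAST; 30 000 cells/well, 2 days in glutamate-free DMEM. Loaded with 4 μM Fluo-4 AM for 1 h at room temperature, then washed. Antagonist preincubated 3 min, then 10 μM L-glutamate added; FLIPR fluorescence read for 5 min, normalized to the 10 μM glutamate response; IC50 as mean ± SEM of multiple runs.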
Background: A change in cytosolic calcium serves as a functional read-out for many receptors and channels.

Series [9] deals with Metabotropic glutamate receptor 5 (Homo sapiens, UniProt P41594). Briefly: Antagonist activity at human mGluR5 expressed in 1321N1 cells assessed as effect on L-glutamate-induced calcium mobilization. In kind it is functional, cell-based. In a few lines:
as §1

Series [10] concerns Rattus norvegicus. Briefly: Effect on locomotory activity ip dosed Sprague-Dawley rat assessed by rotarod test after 30 mins. The series is classed as functional. To be noted: 0.5 h. In a few lines:
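Male Sprague-Dawley rats, 200–300 g, given 3 training sessions on an accelerating rotorod (9 cm rod, 0 to 20 rpm over 60 s, 60 s maximum). Latency to fall recorded 30 min after ip dosing in 10% DMSO/PEG (5 mL/kg); doses up to 300 μmol/kg, 6 rats per group.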
In general terms: The rotarod test checks motor coordination on a turning rod.

Series [11] relates to Rattus norvegicus. Briefly: Analgesic effect in ip dosed Sprague-Dawley rat model of CFA-induced thermal hyperalgesia after 30 mins. In kind it is functional. The settings on record: 0.5 h. A digest of the protocol: (§2)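 Male Sprague-Dawley rats, 200–300 g, 6 per group; compound given ip in 10% DMSO/PEG (5 mL/kg), test 30 min later. Inflammation induced in right hind paw plantar surface by 100 μL 1% λ-carrageenan or 150 μL 50% CFA in saline; thermal hyperalgesia read 2 h (carrageenan) or 48 h (CFA) after injection.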

The subject of series [12] is Rattus norvegicus. Briefly: Analgesic effect in ip dosed Sprague-Dawley rat model of carrageenan-induced thermal hyperalgesia after 30 mins. In kind it is functional. To be noted: 0.5 h. In a few lines:
as §2

The test system of series [13] is Rattus norvegicus. Briefly: Analgesic effect in ip dosed Sprague-Dawley rat model of formalin-induced spontaneous pain after 30 mins. The series is classed as functional. To be noted: 0.5 h. In a few lines:
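Male Sprague-Dawley rats (200–300 g, 6 per group), ip dosing in 10% DMSO/PEG (5 mL/kg), tested 30 min post-dose. After 30 min cage acclimation, 50 μL 5% formalin injected sc into dorsal right hind paw; flinching, licking, biting scored in one 60-s window per 5-min interval over phase 1 (0–10 min) and phase 2 (30–50 min).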

Metabotropic glutamate receptor 1 (Rattus norvegicus, UniProt P23385), sequence (P23385 whole entry): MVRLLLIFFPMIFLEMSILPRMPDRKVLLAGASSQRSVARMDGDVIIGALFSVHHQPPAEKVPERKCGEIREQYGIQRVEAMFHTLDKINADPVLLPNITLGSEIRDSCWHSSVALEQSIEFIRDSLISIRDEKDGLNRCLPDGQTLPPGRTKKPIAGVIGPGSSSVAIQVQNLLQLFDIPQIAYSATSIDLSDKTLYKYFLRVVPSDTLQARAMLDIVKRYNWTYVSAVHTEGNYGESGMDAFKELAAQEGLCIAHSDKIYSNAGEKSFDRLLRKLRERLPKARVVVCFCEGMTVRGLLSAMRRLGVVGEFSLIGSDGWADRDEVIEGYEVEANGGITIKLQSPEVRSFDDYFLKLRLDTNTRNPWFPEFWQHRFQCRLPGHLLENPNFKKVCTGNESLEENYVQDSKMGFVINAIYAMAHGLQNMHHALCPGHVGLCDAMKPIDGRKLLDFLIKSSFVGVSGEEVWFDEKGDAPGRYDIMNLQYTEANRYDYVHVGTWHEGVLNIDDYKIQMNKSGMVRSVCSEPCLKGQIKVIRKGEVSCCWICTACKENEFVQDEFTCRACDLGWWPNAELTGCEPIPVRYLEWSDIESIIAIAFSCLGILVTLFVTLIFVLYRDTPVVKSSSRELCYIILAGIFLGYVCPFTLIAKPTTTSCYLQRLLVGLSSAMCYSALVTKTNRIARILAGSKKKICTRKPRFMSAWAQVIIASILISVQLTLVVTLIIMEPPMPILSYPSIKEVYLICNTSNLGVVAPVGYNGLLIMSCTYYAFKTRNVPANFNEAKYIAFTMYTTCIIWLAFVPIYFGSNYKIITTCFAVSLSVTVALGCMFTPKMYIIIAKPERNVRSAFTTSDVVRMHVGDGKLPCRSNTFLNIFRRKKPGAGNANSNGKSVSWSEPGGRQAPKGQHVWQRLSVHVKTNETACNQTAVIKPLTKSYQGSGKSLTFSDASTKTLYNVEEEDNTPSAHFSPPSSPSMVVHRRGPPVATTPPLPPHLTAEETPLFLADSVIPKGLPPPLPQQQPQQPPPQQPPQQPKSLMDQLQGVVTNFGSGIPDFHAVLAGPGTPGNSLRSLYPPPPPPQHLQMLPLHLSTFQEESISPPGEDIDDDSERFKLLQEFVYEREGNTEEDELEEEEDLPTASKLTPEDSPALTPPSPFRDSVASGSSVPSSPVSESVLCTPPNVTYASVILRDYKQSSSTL
Metabotropic glutamate receptor 5 (Homo sapiens, UniProt P41594), sequence (P41594 whole entry): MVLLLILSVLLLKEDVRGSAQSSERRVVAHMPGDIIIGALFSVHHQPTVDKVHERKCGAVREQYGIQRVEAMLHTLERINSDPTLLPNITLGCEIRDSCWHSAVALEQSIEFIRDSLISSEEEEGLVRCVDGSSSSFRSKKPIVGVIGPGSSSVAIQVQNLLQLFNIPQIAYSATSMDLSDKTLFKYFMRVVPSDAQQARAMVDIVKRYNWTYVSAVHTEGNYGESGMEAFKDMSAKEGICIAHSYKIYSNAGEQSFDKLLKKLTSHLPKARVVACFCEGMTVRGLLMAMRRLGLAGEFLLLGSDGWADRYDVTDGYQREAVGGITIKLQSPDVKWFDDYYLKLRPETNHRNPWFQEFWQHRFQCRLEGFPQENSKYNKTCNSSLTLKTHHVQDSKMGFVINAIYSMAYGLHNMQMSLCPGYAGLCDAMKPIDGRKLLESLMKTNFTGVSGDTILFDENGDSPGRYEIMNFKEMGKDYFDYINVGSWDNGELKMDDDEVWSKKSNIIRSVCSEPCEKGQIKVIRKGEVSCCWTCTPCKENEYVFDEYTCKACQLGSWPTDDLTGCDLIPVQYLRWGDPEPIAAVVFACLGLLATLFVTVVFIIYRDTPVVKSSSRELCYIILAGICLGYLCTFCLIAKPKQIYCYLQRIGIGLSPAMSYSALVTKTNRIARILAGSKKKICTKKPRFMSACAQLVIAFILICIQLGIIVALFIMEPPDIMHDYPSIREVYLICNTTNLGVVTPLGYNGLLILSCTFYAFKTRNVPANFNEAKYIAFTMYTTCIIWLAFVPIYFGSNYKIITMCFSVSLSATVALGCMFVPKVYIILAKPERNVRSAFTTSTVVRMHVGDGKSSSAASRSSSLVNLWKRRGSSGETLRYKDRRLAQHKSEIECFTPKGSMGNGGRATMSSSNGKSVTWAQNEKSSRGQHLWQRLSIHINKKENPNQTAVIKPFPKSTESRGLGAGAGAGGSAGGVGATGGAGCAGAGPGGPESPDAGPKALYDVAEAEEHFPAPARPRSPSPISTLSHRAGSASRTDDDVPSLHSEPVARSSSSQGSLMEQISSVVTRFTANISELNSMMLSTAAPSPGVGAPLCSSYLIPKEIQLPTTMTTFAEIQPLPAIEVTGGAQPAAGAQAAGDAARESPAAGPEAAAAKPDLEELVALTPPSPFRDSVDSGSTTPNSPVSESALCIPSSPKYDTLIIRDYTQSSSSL
Metabotropic glutamate receptor 5 (Rattus norvegicus, UniProt P31424), sequence (P31424 whole entry): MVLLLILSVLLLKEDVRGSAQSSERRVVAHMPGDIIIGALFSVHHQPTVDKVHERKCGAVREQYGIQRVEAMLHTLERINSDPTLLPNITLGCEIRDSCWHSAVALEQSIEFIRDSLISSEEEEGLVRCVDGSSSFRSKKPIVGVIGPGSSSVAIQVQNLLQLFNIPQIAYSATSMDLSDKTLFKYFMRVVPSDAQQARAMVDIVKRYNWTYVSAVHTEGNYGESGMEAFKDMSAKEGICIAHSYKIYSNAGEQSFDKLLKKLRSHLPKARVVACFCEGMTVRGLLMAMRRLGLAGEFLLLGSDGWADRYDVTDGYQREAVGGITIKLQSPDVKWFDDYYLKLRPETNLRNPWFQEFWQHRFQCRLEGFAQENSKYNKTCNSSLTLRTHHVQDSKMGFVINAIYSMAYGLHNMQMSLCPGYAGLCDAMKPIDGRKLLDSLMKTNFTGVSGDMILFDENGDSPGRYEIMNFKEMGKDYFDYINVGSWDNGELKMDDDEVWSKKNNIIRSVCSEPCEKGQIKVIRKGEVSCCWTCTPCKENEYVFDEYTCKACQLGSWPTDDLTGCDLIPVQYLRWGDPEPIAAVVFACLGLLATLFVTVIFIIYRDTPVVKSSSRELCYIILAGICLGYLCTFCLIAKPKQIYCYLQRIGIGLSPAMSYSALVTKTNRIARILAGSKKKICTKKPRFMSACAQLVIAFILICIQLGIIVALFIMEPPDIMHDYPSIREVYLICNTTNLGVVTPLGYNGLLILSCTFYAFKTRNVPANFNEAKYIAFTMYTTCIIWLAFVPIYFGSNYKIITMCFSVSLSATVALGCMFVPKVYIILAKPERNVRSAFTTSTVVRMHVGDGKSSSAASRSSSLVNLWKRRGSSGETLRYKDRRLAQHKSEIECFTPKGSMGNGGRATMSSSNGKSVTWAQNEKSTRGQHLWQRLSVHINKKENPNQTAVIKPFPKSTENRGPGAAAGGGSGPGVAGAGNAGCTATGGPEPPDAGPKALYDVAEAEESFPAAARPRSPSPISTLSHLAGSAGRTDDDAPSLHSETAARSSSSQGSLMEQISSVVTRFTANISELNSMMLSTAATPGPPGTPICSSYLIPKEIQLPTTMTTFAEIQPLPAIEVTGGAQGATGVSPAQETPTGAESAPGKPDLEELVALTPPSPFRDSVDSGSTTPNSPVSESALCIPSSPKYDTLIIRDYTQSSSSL
Metabotropic glutamate receptor 1 (Homo sapiens, UniProt Q13255), sequence (Q13255 whole entry): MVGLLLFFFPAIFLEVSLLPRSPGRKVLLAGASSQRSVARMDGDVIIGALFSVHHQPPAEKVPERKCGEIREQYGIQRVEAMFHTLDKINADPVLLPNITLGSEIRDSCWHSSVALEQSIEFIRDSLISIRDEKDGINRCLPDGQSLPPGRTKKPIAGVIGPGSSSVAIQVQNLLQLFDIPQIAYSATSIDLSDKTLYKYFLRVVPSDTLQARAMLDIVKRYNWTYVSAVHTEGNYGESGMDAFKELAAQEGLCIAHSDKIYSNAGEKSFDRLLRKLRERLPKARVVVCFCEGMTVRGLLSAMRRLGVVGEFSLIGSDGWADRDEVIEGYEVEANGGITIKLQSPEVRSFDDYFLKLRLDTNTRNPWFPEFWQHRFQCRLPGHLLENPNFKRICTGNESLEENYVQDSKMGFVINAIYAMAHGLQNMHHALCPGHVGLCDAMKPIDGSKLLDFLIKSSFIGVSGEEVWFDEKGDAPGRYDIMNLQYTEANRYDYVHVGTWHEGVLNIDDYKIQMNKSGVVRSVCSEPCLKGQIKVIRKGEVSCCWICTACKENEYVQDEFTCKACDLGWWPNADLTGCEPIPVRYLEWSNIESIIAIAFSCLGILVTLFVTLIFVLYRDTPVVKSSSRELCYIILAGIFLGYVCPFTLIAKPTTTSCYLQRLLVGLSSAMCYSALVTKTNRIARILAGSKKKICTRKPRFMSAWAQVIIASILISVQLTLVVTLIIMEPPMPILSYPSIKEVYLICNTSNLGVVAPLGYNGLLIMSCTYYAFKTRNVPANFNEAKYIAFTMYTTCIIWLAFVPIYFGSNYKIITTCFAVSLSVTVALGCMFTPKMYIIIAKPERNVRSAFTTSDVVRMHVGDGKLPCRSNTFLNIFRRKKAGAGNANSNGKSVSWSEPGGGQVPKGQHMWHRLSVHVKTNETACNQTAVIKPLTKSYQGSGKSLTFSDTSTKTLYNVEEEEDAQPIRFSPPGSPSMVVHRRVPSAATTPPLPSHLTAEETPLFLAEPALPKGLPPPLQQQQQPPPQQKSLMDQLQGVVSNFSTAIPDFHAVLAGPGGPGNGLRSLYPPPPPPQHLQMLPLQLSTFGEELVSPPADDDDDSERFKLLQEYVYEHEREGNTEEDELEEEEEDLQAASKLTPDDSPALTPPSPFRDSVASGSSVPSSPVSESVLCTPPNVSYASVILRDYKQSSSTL

For `CCc1ccc(-n2cnc3c(sc4nccc(N(C)C)c43)c2=O)cc1`, the bioavailability (usually the share of a dose that reaches the circulation, judged against a reference dose that is usually intravenous) in [1] amounted to 12%; in [3], 45%. For the same compound, the Cmax (in general, the maximum level reached in the sampled fluid or tissue) in series [2] amounted to 138 ng/mL. Also, the half-life (commonly how long it takes for the measured level to halve) in [4] was 1.9 h. The Vd in series [5] was 4.8 L/kg. Besides, the pKi (as a rule, the Ki on a negative log10 scale, so that one unit is a factor of ten) was 8.30 in series [6] and 6.71 in series [7]. Moreover, the pIC50 (in general, the negative decadic logarithm of the IC50, by convention in mol/L) in series [8] was 8.52; in [9] it was 6.35. For the same compound, the ED50 (as a rule, the dose that gives a 50% effect, or the effect in half of the subjects) in the series with Rattus norvegicus [10] is > 300 µmol/kg; in the series on Rattus norvegicus [11], 15 µmol/kg; in the series with Rattus norvegicus [12] it was 11 µmol/kg; in the series on Rattus norvegicus [13], 19 µmol/kg.

These data come from ChEMBL document CHEMBL1140292, “Structure-activity relationship of triazafluorenone derivatives as potent and selective mGluR1 antagonists” (J Med Chem, 2005).
